MEKK3 PB1 HTS = MEKK3-MEK5 PB1 interaction, increase or decrease; Q99759; bead-based flow cytometry, Alexa488-MEK5 binding to MEKK3; actives lie on both sides; 0 = blocked by unlabeled MEK5, 100 = vehicle; binding response (% of control), % at 10 µM; 290,000 compounds, 1.4% hits; AID 1529;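 active = binding response more than 3 SD above or below the average of its plate-row segment, actives on both sides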;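 note: Alexa488 bead fluorescence after subtracting the streptavidin-only scavenger bead signal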
Target sequence (Q99759 whole entry, looked up): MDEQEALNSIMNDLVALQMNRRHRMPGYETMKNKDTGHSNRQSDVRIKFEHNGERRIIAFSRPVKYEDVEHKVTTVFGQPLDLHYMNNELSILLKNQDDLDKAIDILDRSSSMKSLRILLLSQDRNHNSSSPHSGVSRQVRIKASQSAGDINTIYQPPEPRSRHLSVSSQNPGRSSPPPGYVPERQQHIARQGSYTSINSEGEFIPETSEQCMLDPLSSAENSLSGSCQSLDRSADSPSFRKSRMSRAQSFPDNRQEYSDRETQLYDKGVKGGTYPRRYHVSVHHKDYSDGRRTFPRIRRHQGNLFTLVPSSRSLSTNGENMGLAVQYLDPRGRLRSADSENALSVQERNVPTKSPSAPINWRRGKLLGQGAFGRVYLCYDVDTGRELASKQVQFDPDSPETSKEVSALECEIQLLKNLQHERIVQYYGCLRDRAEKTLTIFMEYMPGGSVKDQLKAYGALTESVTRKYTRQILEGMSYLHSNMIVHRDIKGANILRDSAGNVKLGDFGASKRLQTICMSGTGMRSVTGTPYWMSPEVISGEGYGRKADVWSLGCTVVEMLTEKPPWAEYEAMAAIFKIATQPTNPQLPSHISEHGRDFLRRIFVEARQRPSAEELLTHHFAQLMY
MEKK2 mut-MEK5 = signal of MEK5 binding to mutant human MEKK2 PB1 domain; bead flow cytometry, Alexa488-MEK5 binding to MEKK2 mutant; percent response, % at 10 µM; 290,000 compounds, 0.35% hits; in the data active = percent response above about 24%, passing the limit was not always enough
MEKK2wt PB1 HTS = raises or lowers MEK5 binding to wildtype human MEKK2 PB1 domain; bead flow cytometry, Alexa488-MEK5 binding to MEKK2 WT; actives lie on both sides; binding response (% of control), % at 10 µM; 290,000 compounds, 1.1% hits; Q9Y2U5; in the data active = binding response below about 67% or above about 130%
Lipid droplet = modulators of hepatic lipid droplet formation; 240,000 compounds, 0.4% hits; AID 1656; inhibition, % at 6.5 µM; AML12 mouse hepatocytes, oleate lipid droplets, BODIPY imaging;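 active = lipid droplet intensity inhibited by at least 50%, with more than 500 cells counted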
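Technique: fluorescence imaging, 20x objective, two fields per well / Assay system: AML12 hepatocytes (mouse) / Measure: % inhibition of lipid droplet signal / Doses: 6.5 µM single-point dosing / Incubation: overnight exposure / Reagent: 100 µM oleic acid challenge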
MEKK2wt confirm = raises or lowers MEK5 binding to wildtype human MEKK2, retest. shares compounds with MEKK3 PB1 HTS. bead flow cytometry, Alexa488-MEK5 binding to MEKK2 WT; actives lie on both sides. binding response (% of control), % at 10 µM. 5,900 compounds, 2.4% hits. AID 1892; in the data active = binding response below about 16% or above about 210%; inactive = in between
MEKK2mut-MEK5 = signal of MEK5 binding to mutant human MEKK2, retest; shares compounds with MEKK3 PB1 HTS; bead flow cytometry, Alexa488-MEK5 binding to MEKK2 mutant; percent response, % at 10 µM; 5,900 compounds, 2% hits; in the data active = percent response mostly above about 71%, no sharp cut-off; inactive = mostly below about 38%;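 note: higher means compound restores mutant binding toward wildtype level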
MEKK3 confirm = confirmation of inhibitors of MEK5 binding to human MEKK3; shares compounds with MEKK3 PB1 HTS; AID 1894; binding response (% of control), % at 10 µM; bead flow cytometry, Alexa488-MEK5 binding to MEKK3; active compounds read low; 5,900 compounds, 1.8% hits;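 active = binding response below 72% of control, or above a set upper limit, though filed actives all read lower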;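 note: lower values mean stronger disruption of MEK5 binding to MEKK3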
Numbers stand for hits; i = inactive; nt = no result shown; [ ] = dose if it differs, or a comment. Shown are actives, neighbours in structure and some others; about 2.6% of the full set was active somewhere.

SMILES	MEKK3 PB1 HTS	MEKK2 mut-MEK5	MEKK2wt PB1 HTS	Lipid droplet	MEKK2wt confirm	MEKK2mut-MEK5	MEKK3 confirm
Cc1ccc2cc(CN(Cc3ccco3)C(=O)C3CCCCC3)c(=O)[nH]c2c1C	i	i	i	nt	nt	nt	nt
COc1cc2c3nnc(-c4ccc(F)cc4)c-3cn(Cc3cccc(F)c3)c2cc1OC	39[inhibitor]	i	i	i	i	i	i
COC(=O)c1cc(S(=O)(=O)NCc2cc(OC)c(OC)c(OC)c2)cn1C	i	i	i	i	nt	nt	nt
CCOC(=O)NC(=O)/C(N=Nc1cc(C)cc(C)c1)=C(\C)O	i	i	i	i	nt	nt	nt
O=C(COC(=O)c1oc2ccccc2c1CSc1ccc(Cl)cc1)NC1CCCC1	i	i	i	i	nt	nt	nt
CCNC(=S)NC1CC2CCCC(C1)N2Cc1ccc(C)cc1 (stereo not drawn)	i	i	i	i	nt	nt	nt
CCOC(=O)C1(Cc2cccc(F)c2)CCN(Cc2cnn(CC)c2)CC1	i	i	i	i	nt	nt	nt
COc1cccc(NC(=O)CSc2nnc(-c3cccc(OC(C)C)c3)n2N)c1	i	i	i	nt	nt	nt	nt
CCOC(=O)C1CCN(S(=O)(=O)c2ccc(-c3ccccn3)s2)CC1	130.0	i	i	i	i	i	i
Cc1cccc(C(C)(C)C)c1OCCn1ccnc1	-1.0[inhibitor]	i	-1.0[inhibitor]	i	i	i	i
Cc1onc(-c2ccccc2)c1C(=O)Nc1sc2c(c1C#N)CCC2	i	i	i	i	nt	nt	nt
COc1ccccc1CNC(=O)CCNC(=O)Cn1cnc2ccccc2c1=O	0.0[inhibitor]	i	-1.0[inhibitor]	nt	i	i	i
CCc1ccccc1NC(=O)CSc1nc2n[nH]c(C)c2c(=N)n1-c1cccc(OC)c1	i	i	140	i	i	i	i
COc1ccccc1CNC(=O)C1CCCN1S(=O)(=O)c1cccc2cccnc12 (stereo not drawn)	i	i	i	nt	nt	nt	nt
O=C(CCCOc1ccc(Cl)cc1Cl)NCCc1ccccn1	i	i	i	i	nt	nt	nt
CC(C)(C)NC(=O)CN(Cc1cccs1)C(=O)CNS(=O)(=O)c1ccc(F)cc1	i	i	i	i	nt	nt	nt
C/C(=N\NC(=O)COc1ccc(C(C)(C)C)cc1)c1ccc2c(c1)OCCO2	i	i	i	i	nt	nt	nt
Cc1nc2sccn2c(=O)c1CCN1CCC(=C(c2ccc(F)cc2)c2ccc(F)cc2)CC1	i	i	146.0	i	i	i	i
COc1ccc(N2CCN(C(=O)NC3CC(=O)N(c4ccc(OC)cc4)C3)CC2)cc1 (stereo not drawn)	i	i	i	i	nt	nt	nt
Cc1ccc(N=C(N(C)C)P(=O)(N(C)C)N(C)C)c(C)c1	72[inhibitor]	i	i	i	i	i	i
Cc1ccccc1C(=O)NNC(=O)CSc1nnc(C)n1-c1ccccc1	64.0[inhibitor]	i	i	i	i	i	i
COc1ccc(-c2csc(N(CCCN(C)C)C(=O)c3ccc(C(C)(C)C)cc3)n2)cc1	i	26	162	i	i	i	i
CCOc1ccc2nc(COC(=O)c3cccc([N+](=O)[O-])c3)c(C(C)=O)[n+]([O-])c2c1	i	i	i	i	nt	nt	nt
O=C(Cc1ccc2c(c1)CCCC2)Nc1ccccc1Br	43.0[inhibitor]	i	i	nt	i	i	i
O=C1C=C(O)CC(c2ccc(Cl)c(Cl)c2)C1 (stereo not drawn)	i	i	i	i	nt	nt	nt
SMILES	MEKK3 PB1 HTS	MEKK2 mut-MEK5	MEKK2wt PB1 HTS	Lipid droplet	MEKK2wt confirm	MEKK2mut-MEK5	MEKK3 confirm
CN(Cc1ccc(OCC(O)CN2CCCCC2)cc1)Cc1ccnc2ccccc12 (stereo not drawn)	i	i	148	i	i	i	i
Cc1ccc(C2CC(=O)N(c3ccc(F)cc3)C3=C2C(=O)CCC3)cc1 (stereo not drawn)	123.0	i	i	nt	i	i	i
CC(C)(O)C#Cc1ccc(C(=O)N2CCN(c3ccc(Cl)cc3)CC2)cc1	49[inhibitor]	i	i	i	i	i	i
Cc1cccc(NC(=O)CC2CCC2)c1	2.0[inhibitor]	i	-1.0[inhibitor]	i	i	i	i
COc1ccccc1N(CN1C(=O)c2ccccc2C1=O)C(=O)c1cccc(C)c1	141.0	i	i	i	-3.0[inhibitor]	i	i
COc1ccc(CNCCNC(=O)c2ccco2)c(OC)c1OC	127	i	i	i	i	i	i
CC(OC(=O)C1CCN(S(=O)(=O)c2ccc(Cl)cc2)CC1)C(=O)NC1CCCCC1C (stereo not drawn)	i	i	i	i	nt	nt	nt
CSc1cccc(CN2CCC(CO)(Cc3cccc(C(F)(F)F)c3)CC2)c1	i	i	138	i	i	i	i
COc1ccccc1NC(=O)Cc1nn(C)c(=O)c2ccccc12	i	i	i	i	nt	nt	nt
S=C(NCCN1CCOCC1)Nc1ccc(Nc2ccccc2)cc1	i	i	i	i	nt	nt	nt
O=C(NCCCN1CCOCC1)c1ccc2c(c1)N(Cc1ccccc1)C(=O)c1ccccc1S2	i	i	i	i	nt	nt	nt
COc1ccc(C(CCN2CCN(c3ccccc3)CC2)c2c(OC)cc(OC)c3c(-c4ccccc4)cc(=O)oc23)cc1 (stereo not drawn)	i	i	i	i	nt	nt	nt
O=C(CSc1ccc(Cl)cc1)N/N=C/c1cccnc1	i	i	i	i	nt	nt	nt
Cc1nn(CC(=O)NC(C)C)c(C)c1[N+](=O)[O-]	69[inhibitor]	i	i	i	i	i	i
CCCCCC[C@@H]([C@@H](C)O)n1cnc2c(N)ncnc21	i	i	i	nt	nt	nt	nt
N#Cc1c(Nc2ccccc2)c(/C=N/N=C/c2ccccc2)c[nH]c1=O	138.0	i	i	i	i	i	i
COc1ccc(OCC(O)CNCCOc2ccccc2OC)c(C(C)(C)C)c1 (stereo not drawn)	i	25.0	147.0	i	i	i	i
Cc1cccc2sc(N(CCCN(C)C)C(=O)c3sc4ccccc4c3Cl)nc12	i	53.0	197.0	i	i	i	i
N=c1n(CCO)c2ccccc2n1CCOc1ccc(Cl)cc1Cl	i	i	148	nt	i	i	i
O=C(/C=C/c1c(F)cccc1Cl)Nc1ncccn1	i	i	i	i	nt	nt	nt
CCCNS(=O)(=O)c1ccc(OCC(=O)N2CCOCC2)cc1	69.0[inhibitor]	i	i	i	i	i	i
CC(NC(=O)C(=O)N/N=C/c1ccccc1)c1ccccc1 (stereo not drawn)	i	564.0	707.0	i	i	i	i
Cc1nnc(SC(C)C(=O)N2CCc3ccccc32)s1 (stereo not drawn)	i	i	i	i	nt	nt	nt
COc1cccc(C(C(=O)NCc2ccco2)N(C(=O)Cn2nnc3ccccc32)C2CC2)c1OC (stereo not drawn)	82[inhibitor]	i	i	nt	i	i	i
Cc1cc(C(=O)c2cnc(/N=C/N(C)C)s2)cc(C)c1O	0.0[inhibitor]	i	0.0[inhibitor]	nt	i	i	i
Cn1cc(C(=O)c2cccc(Cl)c2)cc1C#N	i	i	i	i	nt	nt	nt
Cc1ccc(CNC(=O)Nc2ccccc2)n1C	i	i	i	i	nt	nt	nt
COc1ccc(-n2ncc3c2CC(C)(C)CC3NC(=O)c2ccc(OC)o2)cc1 (stereo not drawn)	i	i	i	i	nt	nt	nt
